Source: article PMC3834432 (Toxicological Research, 2012)

Test: Micro-SPECT/CT imaging
Format: in vivo
Conditions: normal female ICR mice; 37 MBq i.v.; SPECT image at 30 min post injection
Summary of the method: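 Female ICR mice, obtained at 7 weeks old from a specific pathogen-free colony, were held three weeks for quarantine and adaptation. Housing was 23 ± 2 °C, 50 ± 5% humidity, 12 h light/dark, with diet and water ad libitum. Under 2% isoflurane, lying prone, mice were imaged on a small-animal SPECT/CT with a single-pinhole high-sensitivity mouse collimator.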

| Substance | Blood clearance (SPECT image, words) | Excretion / clearance from the body (SPECT image, words) |
| --- | --- | --- |
| Gly-Gly- Gly-Gly-Gly [^99mTc-tricarbonyl-Gly(5)] | fast blood clearance |  |
| Gly-Gly-Gly [^99mTc-tricarbonyl-Gly(3)] | fast blood clearances | good clearance property in vivo |
